In ChEMBL document CHEMBL3862041, “Discovery of Novel Bruton's Tyrosine Kinase (BTK) Inhibitors Bearing a N,9-Diphenyl-9H-purin-2-amine Scaffold” (ACS Med Chem Lett, 2016):
pIC50: −log10 of the molar value.

Assays:
[1] = Antiproliferative activity against human Ramos cells after 48 hrs by CCK-8 assay; assay type: functional, cell-based
Outline: (§1)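 Dose-response curves run at five concentrations in Ramos and Raji B-cell leukemia lines, with viability read by the CCK-8 method. IC50 is the concentration in micromolar that inhibits cell growth by 50%, taken from these curves.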

[2] = target: Tyrosine-protein kinase BTK (Homo sapiens, UniProt Q06187); experiment: Inhibition of recombinant human N-terminal His-tagged BTK expressed in baculovirus infected sf9 cells using poly(4:1 Glu,Tyr) as substrate by ADP-Glo kinase assay
[3] = target: T1, Tyrosine-protein kinase JAK3 (Homo sapiens, UniProt P52333); experiment: Inhibition of JAK3 (unknown origin)
T1 sequence (P52333 whole entry): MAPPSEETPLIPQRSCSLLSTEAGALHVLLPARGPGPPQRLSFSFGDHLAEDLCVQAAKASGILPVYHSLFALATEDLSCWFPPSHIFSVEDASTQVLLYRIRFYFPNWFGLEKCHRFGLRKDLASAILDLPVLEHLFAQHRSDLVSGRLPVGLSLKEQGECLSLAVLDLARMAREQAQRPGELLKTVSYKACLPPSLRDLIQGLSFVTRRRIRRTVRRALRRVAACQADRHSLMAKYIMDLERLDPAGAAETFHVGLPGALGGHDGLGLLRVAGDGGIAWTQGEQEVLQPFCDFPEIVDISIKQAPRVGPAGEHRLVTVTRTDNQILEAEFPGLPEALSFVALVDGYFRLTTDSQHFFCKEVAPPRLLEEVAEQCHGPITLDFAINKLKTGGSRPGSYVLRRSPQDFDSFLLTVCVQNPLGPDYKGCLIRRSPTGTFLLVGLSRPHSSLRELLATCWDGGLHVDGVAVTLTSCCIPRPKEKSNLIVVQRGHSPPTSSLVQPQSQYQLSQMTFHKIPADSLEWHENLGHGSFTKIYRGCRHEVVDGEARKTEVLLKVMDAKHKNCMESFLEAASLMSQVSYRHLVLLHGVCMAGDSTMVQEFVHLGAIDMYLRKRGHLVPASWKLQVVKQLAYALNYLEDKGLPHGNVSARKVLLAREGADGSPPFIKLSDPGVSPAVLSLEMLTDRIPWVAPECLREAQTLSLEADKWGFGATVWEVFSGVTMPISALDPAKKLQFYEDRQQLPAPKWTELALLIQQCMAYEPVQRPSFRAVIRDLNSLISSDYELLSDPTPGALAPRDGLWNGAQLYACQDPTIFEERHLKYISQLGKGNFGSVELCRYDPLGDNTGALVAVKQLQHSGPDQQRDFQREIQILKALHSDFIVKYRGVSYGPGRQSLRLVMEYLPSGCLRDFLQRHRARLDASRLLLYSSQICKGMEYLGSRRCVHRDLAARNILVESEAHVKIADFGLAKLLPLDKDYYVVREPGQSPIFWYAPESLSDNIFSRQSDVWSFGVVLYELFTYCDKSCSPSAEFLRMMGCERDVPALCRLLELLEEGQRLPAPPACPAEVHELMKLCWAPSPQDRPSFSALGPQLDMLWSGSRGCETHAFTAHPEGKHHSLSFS

[4] = Antiproliferative activity against human Raji cells after 48 hrs by CCK-8 assay; assay type: functional, cell-based; outline: as §1
Ramos [5] = experiment: Induction of apoptosis in human Ramos cells assessed as viable cells at 10 uM after 48 hrs by annexin V-FITC/propidium iodide staining based flow cytometry relative to control; assay type: functional; conditions: for viability at 10 µM: Homo sapiens, Ramos, 48 h, read-out: Activity
Outline: (§2)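 Ramos cells exposed for 48 h to the indicated compound concentrations. Cells then stained with annexin V/FITC and analysed by flow cytometry for apoptosis.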

Ramos [6] = experiment: Induction of apoptosis in human Ramos cells assessed as early apoptotic cells at 10 uM after 48 hrs by annexin V/FITC propidium iodide staining based flow cytometry relative to control; assay type: functional; outline: as §2
Ramos [7] = experiment: Induction of apoptosis in human Ramos cells assessed as late apoptotic cells at 10 uM after 48 hrs by annexin V/FITC propidium iodide staining based flow cytometry relative to control; assay type: functional; outline: as §2
Ramos [8] = experiment: Induction of apoptosis in human Ramos cells assessed as necrotic cells at 10 uM after 48 hrs by annexin V/FITC propidium iodide staining based flow cytometry relative to control; assay type: functional; outline: as §2
[9] = Cell cycle arrest in human Ramos cells assessed as accumulation at G0/G1 phase at 10 uM by propidium iodide staining based flow cytometry (reference value: 56.19%); assay type: functional
Outline: (§3)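 Ramos cells treated, then cell-cycle phase distribution (G0/G1, S, G2/M) measured by flow cytometry. Three separate experiments, expressed as mean±standard deviation.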

[10] = Cell cycle arrest in human Ramos cells assessed as accumulation at S phase at 10 uM by propidium iodide staining based flow cytometry (reference value: 42.23%); assay type: functional; outline: as §3
[11] = Cell cycle arrest in human Ramos cells assessed as accumulation at G2/M phase at 10 uM by propidium iodide staining based flow cytometry (reference value: 1.58%); assay type: functional; outline: as §3

Tyrosine-protein kinase BTK, sequence (Q06187 whole entry): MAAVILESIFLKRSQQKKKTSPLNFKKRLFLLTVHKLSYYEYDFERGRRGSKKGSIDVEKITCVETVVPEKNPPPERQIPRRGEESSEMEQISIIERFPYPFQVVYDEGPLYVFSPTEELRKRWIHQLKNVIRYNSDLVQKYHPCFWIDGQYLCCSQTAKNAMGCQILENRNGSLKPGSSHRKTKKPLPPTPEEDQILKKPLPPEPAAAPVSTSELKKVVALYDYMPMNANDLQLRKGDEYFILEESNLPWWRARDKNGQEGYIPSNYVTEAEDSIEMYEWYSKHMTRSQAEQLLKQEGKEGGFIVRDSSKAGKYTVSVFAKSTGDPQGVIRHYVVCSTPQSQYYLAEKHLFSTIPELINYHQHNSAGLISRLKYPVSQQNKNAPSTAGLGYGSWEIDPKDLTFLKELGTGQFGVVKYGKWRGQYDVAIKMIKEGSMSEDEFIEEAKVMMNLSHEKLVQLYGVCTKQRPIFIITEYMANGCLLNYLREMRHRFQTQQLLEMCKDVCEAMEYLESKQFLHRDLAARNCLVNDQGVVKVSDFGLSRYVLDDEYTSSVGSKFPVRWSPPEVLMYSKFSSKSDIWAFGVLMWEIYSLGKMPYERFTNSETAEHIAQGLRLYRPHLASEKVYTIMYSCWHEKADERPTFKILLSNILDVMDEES

Work on C=CC(=O)Nc1cccc(-n2c(=O)[nH]c3cnc(Nc4ccc(N5CCOCC5)cc4OC)nc32)c1 yielded a pIC50 [1] of 4.41, a pIC50 [2] of less than 7.00 and a pIC50 [3] of less than 7.00. The pIC50 [4] was less than 4.40.

Compound C=CC(=O)Nc1cccc(-n2cnc3cnc(Nc4ccc(N5CCN(CC)CC5)cc4)nc32)c1 has a pIC50 [1] of 4.92, a pIC50 [2] of 9.30 and a pIC50 [3] of 7.17. The pIC50 [4] was 4.71.

In the case of C=CC(=O)Nc1cccc(-n2cnc3cnc(Nc4ccc(N5CCOCC5)cc4)nc32)c1, the pIC50 [1] was 4.95, the pIC50 [2] was 7.82 and the pIC50 [3] was less than 7.00. For the same compound, the pIC50 [4] was 4.93.

With C=CC(=O)Nc1cccc(-n2cnc3cnc(Nc4ccc(N5CCN(S(C)(=O)=O)C(C)C5)cc4)nc32)c1 (stereo unspecified) the pIC50 [1] was less than 4.40, the pIC50 [2] was 7.88 and the pIC50 [3] was 7.08. For the same compound, the pIC50 [4] was 4.50.

Work on C=CC(=O)Nc1cccc(Nc2nc(Nc3ccc(OCCOC)cc3)ncc2F)c1 [SPEBRUTINIB] yielded a pIC50 [1] of 4.82, a pIC50 [4] of 4.60 and a viability at 10 µM (Ramos [5]) of 54.2%. The Activity (Ramos [6]) was 21.1%, the Activity (Ramos [7]) was 20.4% and the Activity (Ramos [8]) was 4.3%. The Activity [9] was 31%, the Activity [10] was 47.9% and the Activity [11] was 20.9%.

With C=CC(=O)Nc1cccc(-n2cnc3cnc(Nc4ccc(N5CCN(CC)CC5)cc4OC)nc32)c1 the pIC50 [1] was less than 4.40, the pIC50 [2] was less than 7.00 and the pIC50 [3] was less than 7.00. It also gave a pIC50 [4] of less than 4.40.

C=CC(=O)Nc1cccc(-n2cnc3cnc(Nc4ccc(N5CCN(C(C)=O)C(C)C5)cc4)nc32)c1 (stereo unspecified) showed a pIC50 [1] of less than 4.40, a pIC50 [2] of 9.30 and a pIC50 [3] of 7.21. The pIC50 [4] was 4.62.

Compound C=CC(=O)Nc1cccc(-n2cnc3cnc(Nc4ccc(N5CCN(S(C)(=O)=O)CC5)cc4OC)nc32)c1 has a pIC50 [1] of 4.41, a pIC50 [2] of less than 7.00 and a pIC50 [3] of less than 7.00. It also gave a pIC50 [4] of 4.66.

In the case of C=CC(=O)Nc1cccc(-n2cnc3cnc(Nc4ccc(N5CCN(C)CC5)cc4)nc32)c1, the pIC50 [1] was 5.09, the pIC50 [2] was 7.99 and the pIC50 [3] was 7.17. It also gave a pIC50 [4] of 5.12.

C=CC(=O)Nc1cccc(-n2cnc3cnc(Nc4ccc(OC)cc4)nc32)c1 showed a pIC50 [1] of less than 4.40, a pIC50 [2] of 7.01 and a pIC50 [3] of 7.17. It also gave a pIC50 [4] of 4.51.

In the case of C=CC(=O)Nc1cccc(-n2cnc3cnc(Nc4ccc(OCCCN5CCOCC5)cc4)nc32)c1, the pIC50 [1] was 5.11, the pIC50 [2] was 9.40 and the pIC50 [3] was 7.14. It also gave a pIC50 [4] of 4.90, a viability at 10 µM (Ramos [5]) of 44.9% and an Activity (Ramos [6]) of 41.9%. For the same compound, the Activity (Ramos [7]) was 10.9%, the Activity (Ramos [8]) was 2.2% and the Activity [9] was 41%. For the same compound, the Activity [10] was 52.4% and the Activity [11] was 6.61%.

With C=CC(=O)Nc1cccc(-n2cnc3cnc(Nc4ccc(N5CCN(C)CC5)cc4OC)nc32)c1 the pIC50 [1] was 4.88, the pIC50 [2] was less than 7.00 and the pIC50 [3] was less than 7.00. The pIC50 [4] was 4.86.

With C=CC(=O)Nc1cccc(-n2c(=O)[nH]c3cnc(Nc4ccc(N5CCN(CC)CC5)cc4)nc32)c1 the pIC50 [1] was 4.45, the pIC50 [2] was less than 7.00 and the pIC50 [3] was less than 7.00. The pIC50 [4] was 4.92.

In the case of C=CC(=O)N1CCC[C@@H](n2nc(-c3ccc(Oc4ccccc4)cc3)c3c(N)ncnc32)C1 [IBRUTINIB], the pIC50 [1] was 5.09, the pIC50 [4] was 4.82 and the Activity (Ramos [5]) was 62%. For the same compound, the Activity (Ramos [6]) was 37%, the Activity (Ramos [8]) was 0.1% and the Activity [9] was 46.4%. The Activity [10] was 53.5% and the Activity [11] was 0.15%.

C=CC(=O)Nc1cccc(-n2cnc3cnc(Nc4ccc(N5CCN(S(C)(=O)=O)CC5)cc4)nc32)c1 gave a pIC50 [1] of less than 4.40, a pIC50 [2] of 7.77 and a pIC50 [3] of 7.15. It also gave a pIC50 [4] of less than 4.40.
